Assay results reported in ChEMBL document CHEMBL5678799 (Biochem J, 2009).
Active and inactive are the calls of the source. The rule behind the calls is not given here.

What was measured:
[1] = target: Ribosomal protein S6 kinase alpha-1 (Homo sapiens) (UniProt Q15418); experiment: Inhibition of recombinant human N-terminal His6-tagged RSK1 (1 to 735 residues) expressed in baculovirus infected Sf21 cells assessed as remaining activity at 10 uM using KKLNRTLSVA as substrate incubated for 30 mins in presence of [gamma-33P]ATP by filter binding assay relative to control
Ribosomal protein S6 kinase alpha-1 (Homo sapiens), sequence (Q15418 whole entry, the tested form may be a part): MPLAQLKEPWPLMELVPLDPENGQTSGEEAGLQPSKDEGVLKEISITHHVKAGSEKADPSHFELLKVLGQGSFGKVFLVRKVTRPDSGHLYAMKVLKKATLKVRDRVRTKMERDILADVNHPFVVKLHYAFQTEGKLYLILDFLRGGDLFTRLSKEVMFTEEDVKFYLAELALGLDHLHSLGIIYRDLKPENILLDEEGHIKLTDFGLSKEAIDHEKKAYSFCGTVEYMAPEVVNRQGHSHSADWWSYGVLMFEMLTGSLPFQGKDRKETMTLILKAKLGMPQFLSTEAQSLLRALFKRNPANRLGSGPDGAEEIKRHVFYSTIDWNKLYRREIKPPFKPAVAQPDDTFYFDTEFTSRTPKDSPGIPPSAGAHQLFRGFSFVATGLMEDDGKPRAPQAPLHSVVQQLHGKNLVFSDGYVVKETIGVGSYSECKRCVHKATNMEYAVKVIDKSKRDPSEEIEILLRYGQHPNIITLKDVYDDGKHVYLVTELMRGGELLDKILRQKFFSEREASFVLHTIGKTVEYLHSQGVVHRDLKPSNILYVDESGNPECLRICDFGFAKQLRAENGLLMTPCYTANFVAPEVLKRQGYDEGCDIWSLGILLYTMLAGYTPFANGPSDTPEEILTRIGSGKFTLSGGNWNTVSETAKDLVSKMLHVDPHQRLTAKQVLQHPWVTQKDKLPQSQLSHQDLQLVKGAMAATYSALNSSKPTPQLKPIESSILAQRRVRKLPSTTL

[2] = target: Calcium/calmodulin-dependent protein kinase type 1 (Homo sapiens) (UniProt Q14012); experiment: Inhibition of recombinant human N-terminal GST-tagged CAMK1alpha (2 to 369 residues) expressed in Escherichia coli assessed as remaining activity at 1 uM using YLRRRLSDSNF as substrate incubated for 30 mins in presence of [gamma-33P]ATP by filter binding method relative to control
Calcium/calmodulin-dependent protein kinase type 1 (Homo sapiens), sequence (Q14012 whole entry, looked up, the tested form may be a part): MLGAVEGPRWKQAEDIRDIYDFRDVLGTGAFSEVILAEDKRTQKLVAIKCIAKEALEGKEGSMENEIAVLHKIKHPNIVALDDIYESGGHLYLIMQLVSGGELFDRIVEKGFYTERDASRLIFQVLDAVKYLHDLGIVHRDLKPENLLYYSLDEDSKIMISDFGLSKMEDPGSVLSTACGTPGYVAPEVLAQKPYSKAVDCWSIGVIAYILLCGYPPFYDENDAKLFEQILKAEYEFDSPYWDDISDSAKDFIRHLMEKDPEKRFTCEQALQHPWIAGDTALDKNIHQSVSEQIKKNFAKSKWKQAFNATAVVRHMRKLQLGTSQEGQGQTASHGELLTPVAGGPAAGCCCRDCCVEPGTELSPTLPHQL
Outline: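 Run robotically for 30 min at 21 °C under linear conditions. Compound at 1 or 10 µM. Percentage activity remaining versus control without compound, triplicate mean ± S.D.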

[3] = target: Vascular endothelial growth factor receptor 1 (Homo sapiens) (UniProt P17948); experiment: Inhibition of recombinant human N-terminal GST-tagged VEGFR1 (784 to 1338 residues) expressed in baculovirus infected Sf21 cells assessed as remaining activity at 1 uM using KKKSPGEYVNIEFG as substrate incubated for 30 mins in presence of [gamma-33P]ATP by filter binding assay relative to control
Vascular endothelial growth factor receptor 1 (Homo sapiens), sequence (P17948 whole entry, the tested form may be a part): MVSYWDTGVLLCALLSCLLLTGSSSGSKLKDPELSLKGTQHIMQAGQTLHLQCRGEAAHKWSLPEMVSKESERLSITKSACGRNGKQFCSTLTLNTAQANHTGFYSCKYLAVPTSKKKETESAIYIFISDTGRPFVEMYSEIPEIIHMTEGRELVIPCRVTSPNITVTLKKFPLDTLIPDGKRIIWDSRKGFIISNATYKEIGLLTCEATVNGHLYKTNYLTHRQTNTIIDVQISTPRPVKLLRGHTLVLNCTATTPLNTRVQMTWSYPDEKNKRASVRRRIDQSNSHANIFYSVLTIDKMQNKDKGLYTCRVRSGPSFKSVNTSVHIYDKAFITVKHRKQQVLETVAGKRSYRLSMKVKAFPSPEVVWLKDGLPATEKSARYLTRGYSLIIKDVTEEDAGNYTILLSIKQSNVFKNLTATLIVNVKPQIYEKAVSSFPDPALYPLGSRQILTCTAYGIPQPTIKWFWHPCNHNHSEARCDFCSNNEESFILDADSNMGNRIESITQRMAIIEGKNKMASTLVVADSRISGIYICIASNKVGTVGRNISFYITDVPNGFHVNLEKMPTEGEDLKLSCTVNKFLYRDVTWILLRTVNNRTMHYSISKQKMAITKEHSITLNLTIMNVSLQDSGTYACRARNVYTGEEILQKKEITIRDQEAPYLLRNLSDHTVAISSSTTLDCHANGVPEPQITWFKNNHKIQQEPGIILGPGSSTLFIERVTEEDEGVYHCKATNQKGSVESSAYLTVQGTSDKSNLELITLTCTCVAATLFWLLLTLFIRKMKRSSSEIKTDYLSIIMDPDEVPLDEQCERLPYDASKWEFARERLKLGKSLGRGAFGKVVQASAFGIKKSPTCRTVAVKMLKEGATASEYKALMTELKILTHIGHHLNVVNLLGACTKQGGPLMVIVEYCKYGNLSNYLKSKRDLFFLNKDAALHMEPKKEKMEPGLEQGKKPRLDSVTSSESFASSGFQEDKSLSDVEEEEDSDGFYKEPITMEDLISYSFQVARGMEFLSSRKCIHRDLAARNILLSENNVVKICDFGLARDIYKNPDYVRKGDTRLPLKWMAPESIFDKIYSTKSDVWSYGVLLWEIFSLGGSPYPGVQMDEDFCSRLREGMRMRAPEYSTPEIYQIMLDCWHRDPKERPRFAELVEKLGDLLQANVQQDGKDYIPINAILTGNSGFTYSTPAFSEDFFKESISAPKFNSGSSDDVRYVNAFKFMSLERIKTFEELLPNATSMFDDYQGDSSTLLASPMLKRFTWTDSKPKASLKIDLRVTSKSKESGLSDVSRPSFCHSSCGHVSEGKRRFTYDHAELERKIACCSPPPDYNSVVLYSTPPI
Outline: (§1)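 Panel assays were run for 30 min at 21 °C, within the linear range for time and enzyme. […] Results are percent activity remaining relative to compound-free control, averaged from triplicate ± S.D.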

[4] = target: Mitogen-activated protein kinase 12 (Homo sapiens) (UniProt P53778); experiment: Inhibition of recombinant human N-terminal GST-tagged P38gamma (1 to 367 residues) expressed in Escherichia coli assessed as remaining activity at 10 uM using MBP as substrate incubated for 30 mins in presence of [gamma-33P]ATP by filter binding method relative to control
Outline: (§2)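 Radiometric kinase panel run robotically at room temperature (21 °C) for 30 min, linear in time and enzyme. […] Activity is expressed as percent of control without compound, from triplicate determinations ± S.D.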

[5] = target: Serine/threonine-protein kinase PAK 4 (Homo sapiens) (UniProt O96013); experiment: Inhibition of recombinant human N-terminal GST-tagged PAK4 (2 to 519 residues) expressed in Escherichia coli assessed as remaining activity at 1 uM using RRRLSFAEPG as substrate incubated for 30 mins in presence of [gamma-33P]ATP by filter binding method relative to control; outline: as §2
[6] = target: Myosin light chain kinase (Homo sapiens) (UniProt Q32MK0); experiment: Inhibition of MLCK (unknown origin) assessed as remaining activity at 1 uM relative to control
Myosin light chain kinase (Homo sapiens), sequence (Q32MK0 whole entry): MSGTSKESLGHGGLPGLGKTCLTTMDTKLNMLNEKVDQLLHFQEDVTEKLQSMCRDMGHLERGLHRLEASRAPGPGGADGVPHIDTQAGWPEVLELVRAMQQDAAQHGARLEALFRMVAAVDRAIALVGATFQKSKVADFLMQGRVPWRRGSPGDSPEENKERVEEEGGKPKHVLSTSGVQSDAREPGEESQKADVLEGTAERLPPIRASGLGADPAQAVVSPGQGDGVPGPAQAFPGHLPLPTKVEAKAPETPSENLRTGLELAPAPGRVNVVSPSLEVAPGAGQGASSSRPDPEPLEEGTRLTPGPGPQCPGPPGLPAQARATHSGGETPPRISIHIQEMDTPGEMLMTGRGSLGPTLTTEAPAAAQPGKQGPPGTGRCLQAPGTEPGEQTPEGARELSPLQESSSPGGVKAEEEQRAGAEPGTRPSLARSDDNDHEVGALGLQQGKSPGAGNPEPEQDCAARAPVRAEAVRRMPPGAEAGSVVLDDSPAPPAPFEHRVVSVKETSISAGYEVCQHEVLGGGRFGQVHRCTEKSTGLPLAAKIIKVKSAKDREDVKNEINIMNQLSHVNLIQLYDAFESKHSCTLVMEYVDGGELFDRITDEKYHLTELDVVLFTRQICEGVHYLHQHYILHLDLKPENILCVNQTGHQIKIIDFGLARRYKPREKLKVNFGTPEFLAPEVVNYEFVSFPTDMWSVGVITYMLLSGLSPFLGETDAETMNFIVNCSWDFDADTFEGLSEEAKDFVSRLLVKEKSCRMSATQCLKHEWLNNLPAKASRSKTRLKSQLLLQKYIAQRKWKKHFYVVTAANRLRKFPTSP
Outline: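 Profiling-centre panel assay performed robotically at 21 °C for 30 min, linear with time and enzyme. […] Values are percent of compound-free control activity, the mean of triplicates ± S.D.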

[7] = target: Mitogen-activated protein kinase 11 (Homo sapiens) (UniProt Q15759); experiment: Inhibition of recombinant human N-terminal GST-tagged P38beta (1 to 364 residues) expressed in Escherichia coli assessed as remaining activity at 1 uM using MBP as substrate incubated for 30 mins in presence of [gamma-33P]ATP by filter binding method relative to control; outline: as §1
[8] = target: T1, mTORC2 (Homo sapiens) (UniProt P42345+Q6R327+Q9BVC4+Q9BPZ7); details: HEK293, dose 100-1000 nM, time 20.0 min
[9] = target: Tyrosine-protein kinase Lck (Homo sapiens) (UniProt P06239); experiment: Inhibition of recombinant human N-terminal His6-tagged LCK (2 to 509 residues) expressed in baculovirus infected Sf21 cells assessed as remaining activity at 10 uM using KVEKIGEGTYGVVYK as substrate incubated for 30 mins in presence of [gamma-33P]ATP by filter binding method relative to control
Tyrosine-protein kinase Lck (Homo sapiens), sequence (P06239 2-509 limits assumed): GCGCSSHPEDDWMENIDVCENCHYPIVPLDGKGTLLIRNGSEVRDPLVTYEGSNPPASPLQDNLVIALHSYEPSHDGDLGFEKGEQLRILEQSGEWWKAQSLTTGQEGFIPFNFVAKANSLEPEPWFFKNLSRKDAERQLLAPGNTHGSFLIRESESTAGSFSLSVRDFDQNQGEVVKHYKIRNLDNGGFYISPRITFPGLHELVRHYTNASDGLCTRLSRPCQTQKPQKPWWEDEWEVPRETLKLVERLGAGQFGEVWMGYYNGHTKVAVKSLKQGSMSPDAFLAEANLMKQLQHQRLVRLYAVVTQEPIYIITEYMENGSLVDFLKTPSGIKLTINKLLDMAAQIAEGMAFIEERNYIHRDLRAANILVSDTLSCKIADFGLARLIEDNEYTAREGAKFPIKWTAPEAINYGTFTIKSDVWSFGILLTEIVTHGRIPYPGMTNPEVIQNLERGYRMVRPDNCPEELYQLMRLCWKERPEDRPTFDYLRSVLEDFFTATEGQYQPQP
Outline: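 Assays ran 30 min at 21 °C, robotically and in the linear range. Remaining activity is given relative to incubations lacking compound, as the average of triplicate determinations ± S.D.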

[10] = tested on: MEF; experiment: Inhibition of mTORC2 in serum starved mLST8 knockout MEF cells assessed as reduction IGF1-stimulated AKT phosphorylation at Thr308 residue at 100 to 1000 nM incubated for 20 mins by immunoblot analysis; type: cell-based; details: Mus musculus, dose 100-1000 nM
Outline: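 Serum withdrawn 16 h. Inhibitor or vehicle given 30 min before stimulation with 50 ng/ml IGF-1 for 20 min. Lysed in Tris lysis buffer and immunoblotted for Akt Thr308 phosphorylation with ECL detection. Applies to HEK-293 and to wild-type, Rictor, Sin1 or mLST8 knockout MEFs. Three independent experiments.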

[11] = target: T1, mTORC2 (Homo sapiens); details: HEK293, dose 30-1000 nM, time 30.0 min
[12] = target: Serine/threonine-protein kinase PLK1 (Homo sapiens) (UniProt P53350); experiment: Inhibition of recombinant human N-terminal His6-tagged PLK1 (1 to 603 residues) expressed in baculovirus infected Sf21 cells assessed as remaining activity at 1 uM using ISDELMDATFADQEAKKK as substrate incubated for 30 mins in presence of [gamma-33P]ATP by filter binding method relative to control
Outline: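 Radiometric panel assay run robotically at 21 °C for 30 min, linear in time and enzyme. […] Activity is expressed as percentage of the compound-omitted control, averaged from triplicates ± S.D.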

[13] = target: MAP kinase-activated protein kinase 5 (Homo sapiens) (UniProt Q8IW41); experiment: Inhibition of recombinant human His6-tagged PRAK (1 to 471 residues) expressed in baculovirus infected Sf21 cells assessed as remaining activity at 1 uM using phosphorylase b peptide as substrate incubated for 30 mins in presence of [gamma-33P]ATP by filter binding method relative to control
MAP kinase-activated protein kinase 5 (Homo sapiens), sequence (Q8IW41 whole entry, the tested form may be a part): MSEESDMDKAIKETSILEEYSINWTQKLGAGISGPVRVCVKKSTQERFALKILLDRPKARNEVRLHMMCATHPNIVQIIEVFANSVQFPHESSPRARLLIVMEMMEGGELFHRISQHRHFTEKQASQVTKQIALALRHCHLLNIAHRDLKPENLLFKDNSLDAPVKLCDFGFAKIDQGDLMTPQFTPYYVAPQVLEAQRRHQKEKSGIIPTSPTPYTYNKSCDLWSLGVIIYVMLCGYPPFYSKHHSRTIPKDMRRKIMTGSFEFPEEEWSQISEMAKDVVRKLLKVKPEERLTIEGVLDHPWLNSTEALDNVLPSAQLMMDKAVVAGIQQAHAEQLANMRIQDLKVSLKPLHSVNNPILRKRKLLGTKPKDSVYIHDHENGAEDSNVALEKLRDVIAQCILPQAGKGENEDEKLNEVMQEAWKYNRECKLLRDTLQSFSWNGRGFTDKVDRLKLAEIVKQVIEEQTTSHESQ
Outline: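 Robotic radiometric panel assay, 30 min at room temperature (21 °C), with 10 mM magnesium acetate. […] Compound at 1 or 10 µM. Residual activity expressed relative to compound-free control; triplicate average ± S.D.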

[14] = target: Mitogen-activated protein kinase; ERK1/ERK2 (Homo sapiens) (UniProt P27361+P28482); experiment: Inhibition of ERK1/2 in serum starved/PMA-stimulated HEK293 cells assessed as reduction in RSK phosphorylation at T573 residues at 1 uM incubated for 30 mins by immunoblot analysis; type: cell-based
Mitogen-activated protein kinase; ERK1/ERK2 (Homo sapiens), sequence (P27361 whole entry, looked up, the tested form may be a part): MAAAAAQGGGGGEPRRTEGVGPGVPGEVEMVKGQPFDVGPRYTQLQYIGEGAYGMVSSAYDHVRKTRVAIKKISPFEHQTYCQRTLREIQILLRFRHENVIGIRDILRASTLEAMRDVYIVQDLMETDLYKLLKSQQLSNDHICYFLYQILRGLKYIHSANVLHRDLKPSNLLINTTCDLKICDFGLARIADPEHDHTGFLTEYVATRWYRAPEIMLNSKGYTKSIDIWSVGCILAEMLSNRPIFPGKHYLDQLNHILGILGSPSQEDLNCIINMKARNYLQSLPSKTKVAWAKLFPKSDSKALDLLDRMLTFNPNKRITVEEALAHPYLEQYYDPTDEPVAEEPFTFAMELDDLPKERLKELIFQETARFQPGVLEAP
Mitogen-activated protein kinase; ERK1/ERK2 (Homo sapiens), sequence (P28482 whole entry, looked up, the tested form may be a part): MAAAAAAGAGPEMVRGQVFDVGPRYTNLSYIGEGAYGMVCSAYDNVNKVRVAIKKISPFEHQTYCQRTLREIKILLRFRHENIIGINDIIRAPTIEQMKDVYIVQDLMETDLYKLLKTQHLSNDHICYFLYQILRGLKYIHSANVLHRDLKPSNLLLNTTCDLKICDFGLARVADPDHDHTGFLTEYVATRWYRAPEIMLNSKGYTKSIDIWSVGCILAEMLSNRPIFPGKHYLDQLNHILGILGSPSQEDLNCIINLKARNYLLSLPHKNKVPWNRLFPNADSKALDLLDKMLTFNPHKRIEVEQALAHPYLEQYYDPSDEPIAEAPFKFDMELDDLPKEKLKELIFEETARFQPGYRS

[15] = target: Protein kinase C zeta type (Homo sapiens) (UniProt Q05513); experiment: Inhibition of recombinant human N-terminal His6-tagged PKCzeta (2 to 592 residues) expressed in baculovirus infected Sf21 cells assessed as remaining activity at 1 uM using ERMRPRKRQGSVRRV as substrate incubated for 30 mins in presence of [gamma-33P]ATP by filter binding method relative to control

COc1ccc(-c2ccc3c(N4CCOCC4)nc(N4C[C@@H](C)O[C@@H](C)C4)nc3n2)cc1CO [Ku-0063794]
Activity [1]: 86%
Activity [2]: 96%
Activity [3]: 92%
Activity [4]: 91%
Activity [5]: 110%
Activity [6]: 82%
Activity [7]: 106%
inhibition [8]: Active
Activity [9]: 104%
inhibition [10]: Active
inhibition [11]: Dose-Dependent Effect
Activity [12]: 76%
Activity [13]: 67%
inhibition [14]: inactive
Activity [15]: 87%
